ChEMBL document CHEMBL4622866, “Synthesis, biochemical evaluation, and molecular modeling of organophosphate-coumarin hybrids as potent and selective butyrylcholinesterase inhibitors” (Bioorg Med Chem Lett, 2020)
Calls of active or inactive are those of the source. The calls are words filed in the database; no cut-off is given here.

Key:
Cholinesterase = Cholinesterase (Equus caballus, UniProt P81908); experiment: Inhibition of equine BChE using butyrylthiocholine as substrate measured after 15 sec by Ellman's method
How it was run: (§1)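 Ellman assay scaled to 120 μL reactions, with no enzyme–inhibitor pre-incubation. Activity read after 15 s of enzyme exposure. Inhibitor stocks were made in methanol and diluted into buffer; some values were determined in 2% DMSO. IC50 values are reported as mean with standard deviation.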

[1] = molecular target: Cholinesterase (Equus caballus) (UniProt P81908); experiment: Time dependent inhibition of equine BChE
Acetylcholinesterase [2] = molecular target: T1, Acetylcholinesterase (Electrophorus electricus, UniProt O42275); experiment: Time dependent inhibition of electric eel AChE
[3] = molecular target: Cholinesterase (Equus caballus) (UniProt P81908); experiment: Binding affinity to equine BChE assessed as observed rate constant
[4] = molecular target: Cholinesterase (Equus caballus) (UniProt P81908); experiment: Inhibition of equine BChE at 34 uM using butyrylthiocholine as substrate measured after 15 sec by Ellman's method relative to control
How it was run: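 Single-concentration Ellman screen (120 μL scale) at 34 μM inhibitor with 2% MeOH (v/v) vehicle. Activity read after 15 s of enzyme exposure, in triplicate, reported as mean. Expressed relative to a vehicle-only control reaction.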

[5] = Selectivity index, ratio of IC50 for electric eel AChE using acetylthiocholine as substrate measured after 15 sec by Ellman's method to IC50 for equine BChE using butyrylthiocholine as substrate measured after 15 sec by Ellman's method
Acetylcholinesterase [6] = molecular target: T1, Acetylcholinesterase; experiment: Inhibition of electric eel AChE using acetylthiocholine as substrate measured after 15 sec by Ellman's method; how it was run: as §1

T1 sequence (O42275 whole entry): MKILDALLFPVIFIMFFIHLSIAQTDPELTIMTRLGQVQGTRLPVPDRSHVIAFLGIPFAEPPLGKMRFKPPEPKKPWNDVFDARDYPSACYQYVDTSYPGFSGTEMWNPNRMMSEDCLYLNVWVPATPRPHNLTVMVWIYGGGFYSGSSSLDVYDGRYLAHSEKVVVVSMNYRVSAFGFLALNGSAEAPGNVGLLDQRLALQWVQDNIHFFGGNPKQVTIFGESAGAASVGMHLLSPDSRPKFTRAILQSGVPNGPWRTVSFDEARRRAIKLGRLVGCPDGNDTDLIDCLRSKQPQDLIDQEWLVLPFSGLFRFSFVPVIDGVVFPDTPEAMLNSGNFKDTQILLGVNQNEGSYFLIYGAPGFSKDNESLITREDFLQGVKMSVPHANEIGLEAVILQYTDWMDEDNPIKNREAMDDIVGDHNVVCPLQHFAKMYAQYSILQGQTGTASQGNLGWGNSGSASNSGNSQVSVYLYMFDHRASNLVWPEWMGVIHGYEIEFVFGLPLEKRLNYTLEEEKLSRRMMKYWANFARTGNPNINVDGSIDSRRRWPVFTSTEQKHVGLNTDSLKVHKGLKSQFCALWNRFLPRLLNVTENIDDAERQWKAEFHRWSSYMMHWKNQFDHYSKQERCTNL
Chain of Cholinesterase (P81908 whole entry): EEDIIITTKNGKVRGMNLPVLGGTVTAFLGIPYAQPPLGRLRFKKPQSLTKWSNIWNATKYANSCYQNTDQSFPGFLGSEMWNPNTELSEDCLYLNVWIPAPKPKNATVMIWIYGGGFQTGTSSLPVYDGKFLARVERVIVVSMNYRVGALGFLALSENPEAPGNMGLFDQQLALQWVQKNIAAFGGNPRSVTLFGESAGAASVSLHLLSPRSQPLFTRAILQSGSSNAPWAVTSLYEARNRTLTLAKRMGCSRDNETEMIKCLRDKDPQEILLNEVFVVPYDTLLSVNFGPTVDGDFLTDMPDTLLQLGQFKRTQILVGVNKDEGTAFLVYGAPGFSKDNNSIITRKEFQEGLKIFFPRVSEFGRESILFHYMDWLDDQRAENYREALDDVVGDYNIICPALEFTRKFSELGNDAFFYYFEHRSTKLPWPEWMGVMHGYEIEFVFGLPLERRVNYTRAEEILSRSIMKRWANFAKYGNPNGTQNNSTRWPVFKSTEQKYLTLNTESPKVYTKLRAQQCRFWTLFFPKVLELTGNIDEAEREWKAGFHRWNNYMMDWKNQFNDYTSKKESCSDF
Chain of Cholinesterase (Equus caballus) (P81908 whole entry): as above

Structure (SMILES)	IC50 (Cholinesterase)	other results
CCOP(=S)(OCC)Oc1ccc(Cc2cc3ccccc3oc2=O)cc1	53 µM	
CCOP(=O)(OCC)Oc1cccc2ccccc12	54 µM	
CCCCOP(=O)(OCCCC)Oc1c(C(CC(C)=O)c2ccccc2)c(=O)oc2ccccc12 (racemic)	1.52 µM	TDI [1]: Active; TDI (Acetylcholinesterase [2]): Not Active
CCS(=O)(=O)Oc1cccc2ccccc12	71.5 µM	
O=c1oc2ccccc2cc1Cc1ccc(O)cc1	51.2 µM	
CCOP(=S)(OCC)Oc1c(C(CC(C)=O)c2ccccc2)c(=O)oc2ccccc12 (racemic)	> 100 µM	K [3]: 8400 M⁻¹ s⁻¹
O=c1oc2cccc(O)c2cc1Cc1ccccc1	> 700 µM	
CC(=O)CC(c1ccccc1)c1c(O)c2ccccc2oc1=O (stereo unspecified)		inhibition [4]: 10%
CCOP(=O)(OCC)Oc1ccc(Cc2cc3ccccc3oc2=O)cc1	30.2 µM	inhibition [1]: Active; Ratio IC50 [5]: 3; IC50 (Acetylcholinesterase [6]): 30.2 µM
CCOP(=O)(OCC)Oc1c(C(CC(C)=O)c2ccccc2)c(=O)oc2ccccc12 (racemic)	11.2 µM	TDI [1]: Active; TDI (Acetylcholinesterase [2]): Not Active; K [3]: 142000 M⁻¹ s⁻¹
O=c1oc2cccc(O)c2cc1Cc1ccc(O)cc1	32 µM	
CCOP(=O)(OCC)Oc1cccc2oc(=O)c(Cc3ccccc3)cc12	0.363 µM	
